Screening data (PubChem)
Sampled rows, rich in hits. Any-hit rate of the full collection: about 2.5%.
PRMT1 inh = PRMT1 (human) inhibition, primary screen; recombinant PRMT1, activity-based probe fluorescence polarization; inhibition, % at 2.79 µM; 1.3% of 370,000 active; AID 652257;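 active = inhibition above about 21% made by adding two undisclosed values, limit read from the data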
SIAE inh = human SIAE inhibition, primary screen; Q9HAT2; SIAE FP-Rh probe binding, fluorescence polarization; inhibition, % at 9.66 µM; 0.69% of 370,000 active;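 active = inhibition above a cutoff: mean of compounds within the control limits plus 3 SD of those, cut at about 17% in these data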
TCR CD3 inh = blocks the human TCR-CD3 interaction. 0.37% of 360,000 active. inhibition, % at 9.4 µM. TAMRA-labeled TCR probe fluorescence, biochemical. AID 651800; in the data active = inhibition above about 19%;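 also: recombinant mutant TCR 2C K166C tagged with TAMRA read by polarization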
mABHD4 FP = ABHD4 (mouse) inhibition, primary FP screen; purified mABHD4, FP-Rh probe fluorescence polarization; inhibition, % at 8.92 µM; 0.54% of 370,000 active; AID 720543;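 active = inhibition exceeding the mean over every tested compound plus 3 SD, cut at about 30% in these data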
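Material: mouse ABHD4 enzyme, wild type; Benchmarks: S159A mutant high control, sample median low control; Buffer or medium: HEPES pH 7.0, NaCl, Pluronic buffer; Signal: fluorescence polarization; Read-out: percent inhibition of probe binding, normalized to plate controls; Timing: pre-incubation 45 min, probe exposure 60 min, at 25 °C; Dosing: 8.92 µM, single dose.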
HTRA1 inh = blocks human HTRA1 serine peptidase. Q92743. recombinant HTRA1, FP-rhodamine activity-based probe, fluorescence polarization. inhibition, % at 5.96 µM. 0.5% of 340,000 active. AID 504803; in the data active = inhibition above about 36%
Target sequence (Q92743 whole entry, looked up): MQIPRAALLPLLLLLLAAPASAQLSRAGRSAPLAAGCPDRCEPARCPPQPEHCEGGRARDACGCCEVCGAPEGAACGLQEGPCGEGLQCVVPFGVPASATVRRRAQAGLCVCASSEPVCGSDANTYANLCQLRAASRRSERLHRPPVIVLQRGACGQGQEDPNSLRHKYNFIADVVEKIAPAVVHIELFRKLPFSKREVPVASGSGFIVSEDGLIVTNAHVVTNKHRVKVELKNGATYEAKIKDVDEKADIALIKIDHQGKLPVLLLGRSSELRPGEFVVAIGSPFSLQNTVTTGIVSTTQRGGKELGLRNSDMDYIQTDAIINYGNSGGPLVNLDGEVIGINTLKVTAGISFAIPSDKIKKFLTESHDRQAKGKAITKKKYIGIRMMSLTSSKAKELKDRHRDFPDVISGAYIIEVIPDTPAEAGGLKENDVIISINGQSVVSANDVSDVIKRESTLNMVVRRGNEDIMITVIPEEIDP
Hits are given with their value; n = inactive; x = no result shown.

SMILES	PRMT1 inh	SIAE inh	TCR CD3 inh	mABHD4 FP	HTRA1 inh
O=C1CC(=O)N(Cc2ccco2)C(=O)N1	22	n	n	n	n
COc1ccccc1-n1ccnc(SCC(=O)NCCc2ccccc2)c1=O	23	n	n	n	n
COC1Cc2ccccc2N(C(N)=O)c2ccccc21 (stereo not given)	n	n	n	n	n
COc1ccc(/C=C2\SC(=S)N(CC(=O)OCC(=O)Nc3ccc(C)cc3Cl)C2=O)cc1	21	n	n	n	n
Cc1cc(-c2cc(-c3ccc(Cl)cc3)nc(N)c2C#N)co1	39	n	n	n	n
CCNC(=O)C1(C)CCN(Cc2ccccc2-c2ccccc2)C1 (stereo not given)	n	n	n	n	x
Cc1ccc(-c2c(C(=O)O)c(C(=O)O)c3n2CSC3)cc1	24	n	n	n	n
CCOC(=O)c1sc(=S)n(-c2ccc(OC)cc2)c1C	n	n	n	n	x
O=C(O)CCc1ccc(-c2ccccc2)n1-c1cccc(C(=O)O)c1	n	n	n	n	n
Nc1cccc([N+](=O)[O-])c1	n	n	n	n	n
Cc1ccc2sc(C)[n+](CCCS(=O)(=O)[O-])c2c1	38	n	n	n	n
Cc1ccc(S(=O)(=O)N2CCOCC2)cc1NC(=O)CSc1nc(N)cc(N)n1	n	n	n	n	n
Cc1ccc(-c2cc(C(F)F)nc(NCC3CCCO3)n2)cc1 (stereo not given)	n	n	n	n	n
COc1ccc(NC(=S)NCCCN2CCCC2)cc1Cl	n	n	n	n	n
O=C(/C=C/c1ccco1)NC(=S)Nc1ccccc1O	21	n	n	n	x
O=C(Nc1cccc(F)c1)/C(=C\c1ccco1)NC(=O)c1ccco1	24	n	n	n	n
N#CC(c1ccc(Cl)cc1)c1ccc2c(C(F)(F)F)cc(C(F)(F)F)nc2n1 (stereo not given)	n	23	n	n	n
Oc1cc(NCCN2CCOCC2)cc2cccnc12	21.5	n	n	n	n
COc1ccc(O)c(/C=C2/SC(=S)N(Cc3ccccc3)C2=O)c1	23	n	n	n	n
Nc1nnc(CC(=O)N/N=C/c2cc([N+](=O)[O-])cc(Br)c2O)s1	n	n	33.7	38.8	n
CC(C)(C)c1ccc(-c2c(C(=O)O)c(C(=O)O)c3n2CSC3)cc1	n	n	n	n	n
O=C1OC(/C(=C\Nc2ccc(F)cc2F)[N+](=O)[O-])c2ccccc21 (stereo not given)	n	n	n	n	n
COc1cc(OC)c(NC(=O)CN(C)S(=O)(=O)c2ccc3[nH]c(=O)oc3c2)cc1Cl	n	n	20	n	n
CCCC[C@@H]1C=C(C(=O)O)[C@H](c2ccc(Cl)cc2)N1S(=O)(=O)c1ccc(C)cc1	n	n	n	n	n
CCCc1ncc(C(O)c2ccccc2OC)n1C (stereo not given)	n	n	n	n	x
SMILES	PRMT1 inh	SIAE inh	TCR CD3 inh	mABHD4 FP	HTRA1 inh
Cc1ccc2c(c1)sc(C)[n+]2CCCS(=O)(=O)[O-]	62	n	n	n	n
Cc1c2ccncc2cc2c1[nH]c1ccccc12	n	n	n	n	n
C=C(C)C(=O)Nc1cccc(C2=NOC3(C2)C[C@H](C(N)=O)N(C(=O)c2ccccc2C(=O)c2ccccc2)C3)c1 (stereo not given in full)	n	n	n	n	n
CC(=O)/C=C/n1c(=S)oc2ccccc21	23	n	n	n	x
COC(=O)c1cccc(NC(=O)/C(=C\c2ccco2)NC(=O)c2ccco2)c1	25	n	n	n	n
Oc1ccc(/C=N\Nc2cc(N3CCOCC3)nc(N3CCOCC3)n2)c(O)c1	n	23	n	n	n
CC(=O)Nc1cccc(C(=O)/C=C/c2ccco2)c1	21	n	n	n	n
Cc1c(Cl)sn(-c2ccc(Cl)cc2)c1=O	67.5	n	n	n	n
Cc1ccc2c(c1)-c1c(cnn1CC(=O)NC(C)CCc1ccco1)CO2 (stereo not given)	23	n	n	n	n
CN(C)S(=O)(=O)c1cccc(CNCC2COc3ccccc3O2)c1 (stereo not given)	n	n	n	n	n
OCCN1CCN(C(=S)c2ccc(Br)cc2)CC1	22	n	n	n	n
COc1ccc(CNC(=O)C2CCCN(S(=O)(=O)c3c(C)noc3/C=C/N(C)C)C2)cc1 (stereo not given)	n	n	n	n	n
Cc1cc(C)n2c(Nc3ccc4c(c3)OCCO4)c(-c3cc4ccccc4o3)nc2n1	n	n	n	n	x
COC(=O)COc1ccc(NS(=O)(=O)c2cccc([N+](=O)[O-])c2)cc1	n	n	n	n	n
CC1=C(C(=O)OCc2ccccc2)C(c2ccc(C)o2)C2=C(CCCC2=O)N1 (stereo not given)	n	33	n	n	n
S=c1[nH]nc(-c2ccc3ccccc3n2)n1-c1ccc2ncccc2c1	21	n	n	n	n
COc1ccc(-n2cc(CNCCCn3ccnc3)c(-c3cccc(F)c3)n2)cc1	n	n	n	n	n
COc1cc(C(=O)N/N=C/c2cn(Cc3cccc(F)c3)c3ccccc23)ccc1O	n	30	n	n	n
COCCN1C(=O)CSCC1(C)C(=O)NCc1ccccc1 (stereo not given)	n	n	n	n	x
COc1cccc(CN2C[C@]34C=C[C@@H](C[C@@H]3S2(=O)=O)O4)c1	n	n	n	n	n
CC(C)(C)n1nnnc1CN(Cc1ccco1)Cc1cc2cc3c(cc2[nH]c1=O)OCO3	24	n	n	n	n
Cc1[nH]n(-c2ccccc2)c(=O)c1-c1ccccc1	n	18	n	n	n
C[C@H](CO)N1C[C@H](C)[C@@H](CN(C)C(=O)Nc2ccnc(N3CCOCC3)c2)OCc2cn(nn2)CCCC1=O	n	n	n	n	x
CCc1cccc(CC)c1NC(=O)COC(=O)c1cccc(S(=O)(=O)N2CCc3ccccc3C2)c1	n	n	n	n	n
COCCN1C(=O)C(C(=O)OC)CC2=C1CC(C)(C)CC2=O (stereo not given)	n	n	n	n	n
SMILES	PRMT1 inh	SIAE inh	TCR CD3 inh	mABHD4 FP	HTRA1 inh
O=C(O)Cn1c2c(c3ccccc31)CSc1ccc(Cl)cc1-2	78	n	n	n	n
O=C(CN1C(=O)/C(=C\c2ccco2)SC1=S)Nc1ccc(O)cc1C(=O)O	43	n	n	n	n
Cc1ccc(NC(=O)NCc2cccn2C)cc1C	n	n	n	n	n
CC(=O)Oc1cc2oc(=O)cc(C)c2cc1OC(C)=O	21	n	n	n	n
CNC(=O)C(=O)Nc1c(O)c2ccccc2[nH]c1=O	n	n	n	n	n
CCC1(C)C(Nc2c(C)cccc2C)=NC(=S)N1c1ccc(NC(C)=O)cc1 (stereo not given)	n	n	n	n	n
COc1ccc(C(CNC(=O)CCNS(=O)(=O)c2ccccc2)N2CCOCC2)cc1 (stereo not given)	n	n	n	n	n
Cc1c(C(=O)Nc2c(C)n(C)n(-c3ccccc3)c2=O)oc2ccc(Cl)cc12	n	n	n	n	n
CC(=O)C1=C(c2ccccc2)NC(=O)NC1c1ccccc1OCC#N (stereo not given)	n	n	n	n	n
O=C(COC(=O)c1ccc(O)cc1O)Nc1ccc2ccccc2c1	n	n	n	n	n
